System: MS2 coat protein
Assay: apparent Kd, MS2 coat protein; higher = weaker binding; RNA-MaP array; FMN 200 µM where present
Outline: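 Stalled E. coli RNA polymerase transcribed the designs on Illumina sequencing-chip clusters. SNAP-549-labelled MS2 coat protein was titrated from 0.7 or 1.5 nM, doubling to 3 µM, without and then with constant ligand, in 100 mM Tris-HCl pH 7.5, 80 mM KCl, 4 mM MgCl2, BSA, DTT, yeast tRNA and Tween-20. Per-cluster binding curves were fitted to green signal normalised to red-channel RNA signal and control-cluster median Fmax. The apparent Kd is the median of the filtered fits.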

[1] = designed as: OFF switch for flavin mononucleotide, no ligand
[2] = ligand present: flavin mononucleotide, designed as: OFF switch for flavin mononucleotide
[3] = designed as: ON switch for flavin mononucleotide, no ligand
[4] = ligand present: flavin mononucleotide, designed as: ON switch for flavin mononucleotide

Sequence: UCACGGUAUGUAGGAUAUGCAUAGCAUUGCUAUGCAGAAGGACAUGAGGAUCACCCAUGUAUGUAUUCCAUACUAAUCCCGUGU
- apparent Kd [1]: 0.00615 µM
- apparent Kd [2]: 0.00609 µM

Sequence: CGGUGACGUGUAGGAUAUGGCGAUGGGUUUUGGCCAGAAGGACAUGAGGAUCACCCAUGUGGUAGAGGGCUGGCGGCUGCCCGU
- apparent Kd [1]: 0.0136 µM
- apparent Kd [2]: 0.0575 µM

Sequence: AUAUGAUAGAUAGGAUAUACUGAGGUUGAAUGGGUAGAAGGAUCGAUAGGGAAGACUACAUGAGGAUCACCCAUGUUGUGGAUU
- apparent Kd [3]: 0.0884 µM
- apparent Kd [4]: 0.0527 µM

Sequence: AACUCGUCAGGAUAUGCGCACAGAUAAUACGCUACACAAUUGCAGAAGGGACAUGAGGAUCACCCAUGUAAAUA
- apparent Kd [1]: 0.039 µM
- apparent Kd [2]: 0.0262 µM

Sequence: GUCAGCUCGUGAGGAUAUACAUGUGCUGGAAACAGCACUAUUAUGUUCACAUGAGGAUCACCCAUGUAGAAGGCACGAGCUGAU
- apparent Kd [1]: 0.0162 µM
- apparent Kd [2]: 0.0249 µM

Sequence: CUCAUCCUUACAGGCUGAGACAUGAGGAUCACCCAUGUAGGGAGAAGGGAGUUGGGCAUCUUGACUCAGGAUAUCCCGAAAGAC
- apparent Kd [3]: 0.733 µM
- apparent Kd [4]: 0.0837 µM

Sequence: UACAUUACUUAGAAGGGAUAUAUAUAAUUUUAAUCAGGAUAUAGAUACAGUACAACAUGAGGACAUGAGGAUCACCCAUGUAUU
- apparent Kd [3]: 0.0314 µM
- apparent Kd [4]: 0.0232 µM

Sequence: AGCUGUGGCCGAGGAUAUCACGAACCAUGGAAAACCAUGGAACUCAUACAUGAGGAUCACCCAUGUGAGAAGGCGGUCUCAGCA
- apparent Kd [1]: 0.0341 µM
- apparent Kd [2]: 0.0296 µM

Sequence: GUCAGCUCGUGAGGAUAUACAACACUGCUUCGGGAGUGUAUUAAGAUCACAUGAGGAUCACCCAUGUAGAAGGCACGAGCUGAU
- apparent Kd [1]: 0.015 µM
- apparent Kd [2]: 0.254 µM

Sequence: GAGAAGUCAGGAUAUCCAUGGCGGCACUUGCGUGGUGGCGUGGAGAAGGGACAUGAGGAUCACCCAUGUAAAGA
- apparent Kd [1]: 0.0527 µM
- apparent Kd [2]: 0.0368 µM

Sequence: GCAAAGCCUGACAUGAGGAUCACCCAUGUUAGAUUGUUAUGUCAGGAUAUUGUCUAGACCCUAGACAAGAAGGGAUGCUUUGCA
- apparent Kd [3]: 0.472 µM
- apparent Kd [4]: 0.0291 µM

Sequence: ACCGAAUGAACAUGAGGAUCACCCAUGUACACGAAAGUGAAUGAGGAUAUCGAUAGCAAAGCUAUCGAGAAGGCAUGGGUCGGU
- apparent Kd [3]: 0.565 µM
- apparent Kd [4]: 0.144 µM

Sequence: CGGCGGAAAGGAUAUGCAUUAAUAUCAAUAUGUGGGCCACGACAUGAGGAUCACCCAUGUAGAAGGUUCAGCCG
- apparent Kd [1]: 0.0218 µM
- apparent Kd [2]: 0.0168 µM

Sequence: GCCGUCAACGUAGGAUAUCUUCAGCCACAGCACAUUGCUGUACAUGAGGAUCACCCAUGUCCUGGAGAGAAGGACGGACGGCAG
- apparent Kd [3]: 0.108 µM
- apparent Kd [4]: 0.0196 µM

Sequence: UUGGACGUCGUAGGAUAUGUAGGAUAUUCCUACAUGAGGAUCACCCAUGUUGACAUGGAAGAAGGACAAAAGGACGAUGUCCAU
- apparent Kd [3]: 0.377 µM
- apparent Kd [4]: 0.00905 µM

Sequence: AUCAGCUCGUCAGGAUAUACGUCACUGAGUCAGCAGUGUGGUAAGAUCACAUGAGGAUCACCCAUGUAGAAGGGACGAGCUGAU
- apparent Kd [1]: 0.0163 µM
- apparent Kd [2]: 0.241 µM

Sequence: GGACGUGACAUUAACAUGAGGAUCACCCAUGUCAAAAGACAUGAGGAUAUGGAUCCGAAAAGGAUCCAGAAGGCAUGCACGUCC
- apparent Kd [3]: 0.587 µM
- apparent Kd [4]: 0.0371 µM

Sequence: GGUGCAUAUGAGAAGGCGGUCAUGAAACAUGAUCGAGGAUAUCAUGUAAACAUGAGGAUCACCCAUGUAUGGGAAUAAUGCACC
- apparent Kd [3]: 0.238 µM
- apparent Kd [4]: 0.016 µM

Sequence: AACAUGCUAGGAUAUACAAGACAAAUUGGGCAUCCGCAUGGACAUGAGGAUCACCCAUGUAGAAGGAGUAUAAA
- apparent Kd [1]: 0.167 µM
- apparent Kd [2]: 0.278 µM

Sequence: CUAAUGAGUGCGAGCUGACACAUGAGGAUCACCCAUGUAACACAGGAUAUCUGUCAAGGCGUGAAAGAGAAGGGUGGUCGGAAA
- apparent Kd [3]: 0.142 µM
- apparent Kd [4]: 0.263 µM

Sequence: AUACAUGAGGAUCACCCAUGUUACUGGGUCUAUAUAGAACGUAGAAGGAUGUAUUUAAGAAUAACAUAGGAUAUACUUUAUAGU
- apparent Kd [1]: 0.0604 µM
- apparent Kd [2]: 0.0382 µM

Sequence: AAAUCGCAAGGAUAUCGUCAGUCUGACAUGAGGAUCACCCAUGUUAUCUUGGUAUCAGAGCGAGAAGGUGCAAAGU
- apparent Kd [1]: 0.013 µM
- apparent Kd [2]: 0.0139 µM

Sequence: GGAUGAUUAAUAGGAUAUUAUUUGUAAAAUGGUUAAGAAGGAUUAAUGAUUUAAACGACCAGAUACAUGAGGAUCACCCAUGUA
- apparent Kd [3]: 0.0244 µM
- apparent Kd [4]: 0.0219 µM

From the EternaBench riboswitch data
